Experimental data as given in ChEMBL document CHEMBL1156797, “Synthesis and antiplasmodial activity of new indolone N-oxide derivatives” (J Med Chem, 2010).
pIC50: −log10 of the molar value.

tested on: Plasmodium berghei; test: Antimalarial activity against Plasmodium berghei ANKA infected Swiss mice (Mus musculus) assessed as reduction in parasitemia at 30 mg/kg, intraperitoneally after 3 days measured on day 4; assay type: functional; parameters: scale not given: the % may be the effect or the level left; details: route intraperitoneal
In short: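 P. berghei ANKA in male Swiss outbred CD-1 mice (20 g), kept specific pathogen-free. Infection was iv with 2×10^6 infected red cells on day 0, then mice were randomized into groups of five per dose. Compound was given ip in 0.05% Tween 80. Parasitaemia was read from Giemsa-stained blood films on day 4 and expressed as % inhibition from group arithmetic mean parasitaemia versus the untreated group.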

Compound | Activity [%]
COc1ccc2c(c1)C(=O)C(c1ccc(OC(C)C)cc1)=[N+]2[O-] | 30.4
COc1ccc2c(c1)C(=O)C(c1ccc(N(C)C)cc1)=[N+]2[O-] | 15.3
O=C1C(c2ccc(Cl)cc2)=[N+]([O-])c2cc3c(cc21)OCO3 | 62.1
COc1ccc(C2=[N+]([O-])c3ccccc3C2=O)cc1 | 40.5

tested on: Plasmodium falciparum; test: Resistance index, ratio of IC50 for chloroquine-resistant Plasmodium falciparum FcB1 to IC50 for drug-sensitive Plasmodium falciparum 3D7; assay type: functional; details: not given

Compound | Ratio IC50
COc1ccc2c(c1)C(=O)C(c1ccc(Cl)cc1)=[N+]2[O-] | 3.4
COc1ccc2c(c1)C(=O)C(c1ccc(OC(C)C)cc1)=[N+]2[O-] | 0.5
COc1ccc2c(c1)C(=O)C(c1ccc(C)cc1)=[N+]2[O-] | 1.9
COc1ccc2c(c1)C(=O)C(c1ccc(Oc3ccccc3)cc1)=[N+]2[O-] | 5.2
COc1ccc2c(c1)C(=O)C(c1ccc(Cl)c(C(F)(F)F)c1)=[N+]2[O-] | 0.7
COc1ccc2c(c1)C(=O)C(c1ccc(C)c(C)c1)=[N+]2[O-] | 0.3
COc1ccc2c(c1)C(=O)C(c1ccc(N(C)C)cc1)=[N+]2[O-] | 2.9
O=C1C(c2ccc(Cl)cc2)=[N+]([O-])c2cc3c(cc21)OCO3 | 1.3
COc1ccc(C2=[N+]([O-])c3ccccc3C2=O)cc1 | 1.9

tested on: Plasmodium falciparum; test: Antimalarial activity against Plasmodium falciparum K1 assessed as [3H]hypoxanthine incorporation by scintillation counting; assay type: functional, organism-based; details: not given

Compound | pIC50
COc1ccc2c(c1)C(=O)C(c1ccc(Cl)cc1)=[N+]2[O-] | 7.23
COc1ccc2c(c1)C(=O)C(c1ccc(OC(C)C)cc1)=[N+]2[O-] | 7.09
COc1ccc2c(c1)C(=O)C(c1ccc(C)cc1)=[N+]2[O-] | 7.70
COc1ccc2c(c1)C(=O)C(c1ccc(Oc3ccccc3)cc1)=[N+]2[O-] | > 8.82
COc1ccc2c(c1)C(=O)C(c1ccc(Cl)c(C(F)(F)F)c1)=[N+]2[O-] | 8.30
COc1ccc2c(c1)C(=O)C(c1ccc(C)c(C)c1)=[N+]2[O-] | 6.75
O=C1C(c2ccc(Cl)cc2)=[N+]([O-])c2cc3c(cc21)OCO3 | 7.06
COc1ccc(C2=[N+]([O-])c3ccccc3C2=O)cc1 | 6.91

tested on: not listed separately; test: Cytotoxicity against human MCF7 cells after 48 hrs by MTT assay; assay type: cell-based; details: not given

Compound | CC50 at 48 h [nM]
COc1ccc2c(c1)C(=O)C(c1ccc(Cl)cc1)=[N+]2[O-] | 21500
COc1ccc2c(c1)C(=O)C(c1ccc(OC(C)C)cc1)=[N+]2[O-] | > 32100
COc1ccc2c(c1)C(=O)C(c1ccc(C)cc1)=[N+]2[O-] | > 37500
COc1ccc2c(c1)C(=O)C(c1ccc(Oc3ccccc3)cc1)=[N+]2[O-] | 7700
COc1ccc2c(c1)C(=O)C(c1ccc(Cl)c(C(F)(F)F)c1)=[N+]2[O-] | 13500
COc1ccc2c(c1)C(=O)C(c1ccc(C)c(C)c1)=[N+]2[O-] | 26000
COc1ccc2c(c1)C(=O)C(c1ccc(N(C)C)cc1)=[N+]2[O-] | 43900
O=C1C(c2ccc(Cl)cc2)=[N+]([O-])c2cc3c(cc21)OCO3 | 15900
COc1ccc(C2=[N+]([O-])c3ccccc3C2=O)cc1 | > 39500

tested on: Plasmodium berghei; test: Antimalarial activity against Plasmodium berghei NK65 infected Swiss mice (Mus musculus) assessed as reduction in parasitemia at 48 mg/kg, intraperitoneally after 3 days measured on day 4; parameters: scale not given: the % may be the effect or the level left; details: route intraperitoneal

Compound | Activity [%]
O=C1C(c2ccc(Cl)cc2)=[N+]([O-])c2cc3c(cc21)OCO3 | 81

tested on: not listed separately; test: Selectivity index, ratio of CC50 for human MCF7 cells to IC50 for chloroquine-resistant Plasmodium falciparum FcB1; assay type: functional; details: not given
In short: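 XTT 0.5 mg/mL added for 180 min, formazan read at 450 nm, value taken from dose–response curves, two experiments in triplicate. This CC50 is divided by the FcB1 IC50 to give the index.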

Compound | Ratio CC50/IC50
COc1ccc2c(c1)C(=O)C(c1ccc(Cl)cc1)=[N+]2[O-] | 102
COc1ccc2c(c1)C(=O)C(c1ccc(OC(C)C)cc1)=[N+]2[O-] | > 1890
COc1ccc2c(c1)C(=O)C(c1ccc(C)cc1)=[N+]2[O-] | >721
COc1ccc2c(c1)C(=O)C(c1ccc(Oc3ccccc3)cc1)=[N+]2[O-] | 40
COc1ccc2c(c1)C(=O)C(c1ccc(Cl)c(C(F)(F)F)c1)=[N+]2[O-] | 270
COc1ccc2c(c1)C(=O)C(c1ccc(C)c(C)c1)=[N+]2[O-] | 702.7
COc1ccc2c(c1)C(=O)C(c1ccc(N(C)C)cc1)=[N+]2[O-] | > 14600
O=C1C(c2ccc(Cl)cc2)=[N+]([O-])c2cc3c(cc21)OCO3 | 212
COc1ccc(C2=[N+]([O-])c3ccccc3C2=O)cc1 | >202

tested on: Plasmodium falciparum; test: Antimalarial activity against chloroquine-resistant Plasmodium falciparum FcB1 assessed as [3H]hypoxanthine incorporation after 48 hrs by beta-counter; assay type: functional, organism-based; details: FcB1/Columbia
In short: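 Primary assay (Toulouse) on FcB1 cultured in RPMI with 25 mM HEPES and 10% human serum, O RBCs. Serial dilutions in triplicate, 2% parasitaemia, 2% haematocrit, 48 h at 37 °C, 5% CO2. [3H]-hypoxanthine added at 24 h, freeze-thaw harvest, β-counting. IC50 by linear regression on the linear segment of the semilog inhibition curve. Three independent repeats.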

Compound | pIC50
COc1ccc2c(c1)C(=O)C(c1ccc(Cl)cc1)=[N+]2[O-] | 6.68
COc1ccc2c(c1)C(=O)C(c1ccc(OC(C)C)cc1)=[N+]2[O-] | 7.77
COc1ccc2c(c1)C(=O)C(c1ccc(C)cc1)=[N+]2[O-] | 7.28
COc1ccc2c(c1)C(=O)C(c1ccc(Oc3ccccc3)cc1)=[N+]2[O-] | 6.71
COc1ccc2c(c1)C(=O)C(c1ccc(Cl)c(C(F)(F)F)c1)=[N+]2[O-] | 7.30
COc1ccc2c(c1)C(=O)C(c1ccc(C)c(C)c1)=[N+]2[O-] | 7.43
COc1ccc2c(c1)C(=O)C(c1ccc(N(C)C)cc1)=[N+]2[O-] | > 8.52
O=C1C(c2ccc(Cl)cc2)=[N+]([O-])c2cc3c(cc21)OCO3 | 7.12
COc1ccc(C2=[N+]([O-])c3ccccc3C2=O)cc1 | 6.71

tested on: not listed separately; test: Selectivity index, ratio of CC50 for human KB cells to IC50 for drug-sensitive Plasmodium falciparum 3D7; assay type: functional; details: not given
In short: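 The 3D7 value came from [3H]hypoxanthine incorporation: synchronized culture at 0.5% parasitaemia, 2.5% hematocrit, Albumax-supplemented medium, 2-fold dilutions from 100 to 0.05 μM in triplicate, label added at 24 h and harvested at 48 h.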

Compound | Ratio CC50/IC50
COc1ccc2c(c1)C(=O)C(c1ccc(Cl)cc1)=[N+]2[O-] | 7564
COc1ccc2c(c1)C(=O)C(c1ccc(OC(C)C)cc1)=[N+]2[O-] | 10031
COc1ccc2c(c1)C(=O)C(c1ccc(C)cc1)=[N+]2[O-] | 2074
COc1ccc2c(c1)C(=O)C(c1ccc(Oc3ccccc3)cc1)=[N+]2[O-] | 151
COc1ccc2c(c1)C(=O)C(c1ccc(Cl)c(C(F)(F)F)c1)=[N+]2[O-] | <20
COc1ccc2c(c1)C(=O)C(c1ccc(C)c(C)c1)=[N+]2[O-] | 980
COc1ccc2c(c1)C(=O)C(c1ccc(N(C)C)cc1)=[N+]2[O-] | 198823
O=C1C(c2ccc(Cl)cc2)=[N+]([O-])c2cc3c(cc21)OCO3 | 450
COc1ccc(C2=[N+]([O-])c3ccccc3C2=O)cc1 | 4525

tested on: Plasmodium falciparum; test: Resistance index, ratio of IC50 for chloroquine-resistant Plasmodium falciparum K1 to IC50 for drug-sensitive Plasmodium falciparum 3D7; assay type: functional; details: not given

Compound | Ratio IC50
COc1ccc2c(c1)C(=O)C(c1ccc(Cl)cc1)=[N+]2[O-] | 1
COc1ccc2c(c1)C(=O)C(c1ccc(OC(C)C)cc1)=[N+]2[O-] | 2.5
COc1ccc2c(c1)C(=O)C(c1ccc(C)cc1)=[N+]2[O-] | 0.7
COc1ccc2c(c1)C(=O)C(c1ccc(Oc3ccccc3)cc1)=[N+]2[O-] | <0.04
COc1ccc2c(c1)C(=O)C(c1ccc(Cl)c(C(F)(F)F)c1)=[N+]2[O-] | 0.1
COc1ccc2c(c1)C(=O)C(c1ccc(C)c(C)c1)=[N+]2[O-] | 1.2
O=C1C(c2ccc(Cl)cc2)=[N+]([O-])c2cc3c(cc21)OCO3 | 1.5
COc1ccc(C2=[N+]([O-])c3ccccc3C2=O)cc1 | 1.2

tested on: not listed separately; test: Cytotoxicity against human KB cells after 72 hrs by alamar blue assay; assay type: cell-based; details: not given
In short: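 KB cells were seeded at 4×10^4 cells/mL in RPMI 1640 with 10% heat-inactivated FCS and left 24 h at 37 °C, 5% CO2. A dilution series was added in triplicate for 72 h, then AlamarBlue for 2–4 h. Fluorescence was read at ex 530/em 585 nm, with podophyllotoxin as positive control and values from curve fitting.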

Compound | CC50 at 72 h [nM]
COc1ccc2c(c1)C(=O)C(c1ccc(Cl)cc1)=[N+]2[O-] | 469000
COc1ccc2c(c1)C(=O)C(c1ccc(OC(C)C)cc1)=[N+]2[O-] | 321000
COc1ccc2c(c1)C(=O)C(c1ccc(C)cc1)=[N+]2[O-] | 56000
COc1ccc2c(c1)C(=O)C(c1ccc(Oc3ccccc3)cc1)=[N+]2[O-] | 5600
COc1ccc2c(c1)C(=O)C(c1ccc(Cl)c(C(F)(F)F)c1)=[N+]2[O-] | < 1400
COc1ccc2c(c1)C(=O)C(c1ccc(C)c(C)c1)=[N+]2[O-] | 148000
COc1ccc2c(c1)C(=O)C(c1ccc(N(C)C)cc1)=[N+]2[O-] | 338000
O=C1C(c2ccc(Cl)cc2)=[N+]([O-])c2cc3c(cc21)OCO3 | 27000
COc1ccc(C2=[N+]([O-])c3ccccc3C2=O)cc1 | 457000

tested on: not listed separately; test: Metabolic stability in CD1 mouse liver microsomes assessed as half life; assay type: ADME, Microsome; details: not given

Compound | half-life [min]
COc1ccc2c(c1)C(=O)C(c1ccc(OC(C)C)cc1)=[N+]2[O-] | 6
COc1ccc2c(c1)C(=O)C(c1ccc(N(C)C)cc1)=[N+]2[O-] | 6
O=C1C(c2ccc(Cl)cc2)=[N+]([O-])c2cc3c(cc21)OCO3 | < 1
COc1ccc(C2=[N+]([O-])c3ccccc3C2=O)cc1 | 16

tested on: Mus musculus; test: Toxicity in Swiss mouse at 140 mg/kg, ip; assay type: organism-based; parameters: dose 140 mg/kg, route intraperitoneal; details: in vivo

Compound | Activity
O=C1C(c2ccc(Cl)cc2)=[N+]([O-])c2cc3c(cc21)OCO3 | Non-toxic

tested on: Plasmodium berghei; test: Antimalarial activity against Plasmodium berghei NK65 infected Swiss mice (Mus musculus) assessed as reduction in parasitemia treated intraperitoneally for 3 days measured on day 4; details: NK65, ip

Compound | ED50 [mg/kg]
O=C1C(c2ccc(Cl)cc2)=[N+]([O-])c2cc3c(cc21)OCO3 | 16

tested on: Plasmodium berghei; test: Antimalarial activity against Plasmodium berghei ANKA infected Swiss mice (Mus musculus) assessed as reduction in parasitemia at 30 mg/kg, perorally after 3 days measured on day 4; assay type: functional; parameters: scale not given: the % may be the effect or the level left; details: route oral
In short: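 Male Swiss outbred CD-1 mice (20 g) were infected iv with 2×10^6 P. berghei ANKA-infected red cells and put in groups of five per dose. Dosing was by oral gavage in suspending vehicle (0.5% Na carboxymethylcellulose, 0.5% benzyl alcohol, 0.4% Tween 80, 0.9% NaCl), starting 3 h postinfection, then once daily on days 1–3. Day-4 Giemsa films; % inhibition against untreated mean parasitaemia.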

Compound | Activity [%]
COc1ccc2c(c1)C(=O)C(c1ccc(OC(C)C)cc1)=[N+]2[O-] | 25.1
COc1ccc2c(c1)C(=O)C(c1ccc(N(C)C)cc1)=[N+]2[O-] | 20.9
O=C1C(c2ccc(Cl)cc2)=[N+]([O-])c2cc3c(cc21)OCO3 | 14.5
COc1ccc(C2=[N+]([O-])c3ccccc3C2=O)cc1 | 32.4

tested on: Plasmodium falciparum; test: Antimalarial activity against drug-sensitive Plasmodium falciparum 3D7 assessed as [3H]hypoxanthine incorporation by scintillation counting; assay type: functional, organism-based; details: not given

Compound | pIC50
COc1ccc2c(c1)C(=O)C(c1ccc(Cl)cc1)=[N+]2[O-] | 7.21
COc1ccc2c(c1)C(=O)C(c1ccc(OC(C)C)cc1)=[N+]2[O-] | 7.49
COc1ccc2c(c1)C(=O)C(c1ccc(C)cc1)=[N+]2[O-] | 7.57
COc1ccc2c(c1)C(=O)C(c1ccc(Oc3ccccc3)cc1)=[N+]2[O-] | 7.43
COc1ccc2c(c1)C(=O)C(c1ccc(Cl)c(C(F)(F)F)c1)=[N+]2[O-] | 7.16
COc1ccc2c(c1)C(=O)C(c1ccc(C)c(C)c1)=[N+]2[O-] | 6.85
COc1ccc2c(c1)C(=O)C(c1ccc(N(C)C)cc1)=[N+]2[O-] | 8.77
O=C1C(c2ccc(Cl)cc2)=[N+]([O-])c2cc3c(cc21)OCO3 | 7.24
COc1ccc(C2=[N+]([O-])c3ccccc3C2=O)cc1 | 7.00
